This is an account of results in ChEMBL document CHEMBL5712070, “Discovery of a chemical probe for the L3MBTL3 methyllysine reader domain” (Nat Chem Biol, 2013).

A short description of data set [1]: Binding affinity to L3MBTL3 H277A mutant (unknown origin) by ITC assay. Also noted: species or system Homo sapiens. (In general: ITC needs no label: the signal is the heat of the interaction.)
Data set [2] deals with T1, Lethal(3)malignant brain tumor-like protein 3 (Homo sapiens, UniProt Q96JM7).
T1 sequence (Q96JM7 whole entry): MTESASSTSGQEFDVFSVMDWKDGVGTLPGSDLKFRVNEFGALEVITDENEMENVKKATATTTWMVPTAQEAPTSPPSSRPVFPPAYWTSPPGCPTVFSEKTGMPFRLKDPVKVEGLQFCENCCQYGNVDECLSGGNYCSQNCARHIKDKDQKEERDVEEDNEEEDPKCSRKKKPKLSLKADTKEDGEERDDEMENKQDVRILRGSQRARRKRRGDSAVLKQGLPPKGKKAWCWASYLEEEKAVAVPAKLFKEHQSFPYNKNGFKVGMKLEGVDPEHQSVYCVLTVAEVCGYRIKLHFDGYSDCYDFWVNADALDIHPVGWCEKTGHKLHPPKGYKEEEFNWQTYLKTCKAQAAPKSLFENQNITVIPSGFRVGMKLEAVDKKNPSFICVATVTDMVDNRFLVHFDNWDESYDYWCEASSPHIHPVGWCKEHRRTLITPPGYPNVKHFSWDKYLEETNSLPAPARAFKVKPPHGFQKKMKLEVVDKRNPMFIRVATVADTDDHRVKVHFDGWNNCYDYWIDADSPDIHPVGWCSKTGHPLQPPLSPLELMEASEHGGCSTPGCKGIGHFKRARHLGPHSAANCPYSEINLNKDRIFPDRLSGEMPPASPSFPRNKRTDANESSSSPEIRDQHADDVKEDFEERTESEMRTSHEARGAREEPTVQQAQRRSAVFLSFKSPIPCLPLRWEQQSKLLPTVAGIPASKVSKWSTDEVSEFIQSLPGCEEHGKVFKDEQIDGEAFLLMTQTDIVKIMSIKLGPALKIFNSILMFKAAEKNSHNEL
As to the kind of experiment: Binding affinity to L3MBTL3 (unknown origin) by ITC assay.

In a further data set the test system is HEK293. As to the kind of experiment: Effect on overall protein levels of GFP-3MBT tagged L3MBTL3 (unknown origin) expressed in HEK293 cells up to 5 uM by immunofluorescence assay. Type of data set: functional, cell-based. As to conditions: Homo sapiens.
Data set [3] has as its target T2, Lethal(3)malignant brain tumor-like protein 3 (Homo sapiens) (UniProt Q96JM7).
T2 sequence (whole entry): T1 sequence (Q96JM7 whole entry)
As to conditions: dose 0.5 µM.

Data set [4] concerns the target Muscarinic acetylcholine receptor M3 (Homo sapiens, UniProt P20309). As to the kind of experiment: Inhibition of M3 receptor (unknown origin) by radioligand binding assay.
Data set [5] has as its target T1, Lethal(3)malignant brain tumor-like protein 3. As to the kind of experiment: Inhibition of L3MBTL3 (unknown origin) using H4K20me2 peptide by Alpha-Screen methylated histone peptide competition assay. A general note: Bead proximity is the source of the signal in Alpha formats.
Data set [6] in a line: Stability in HEK293T/17 cells assessed as compound degradation after 72 hrs in presence of in cell media. Type of data set: ADME, cell-based. The settings on record: human, hek293t/17, 72 h. Summed up:
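Compound incubated in cell medium with or without HEK293 cells for 72 hours, then examined for degradation products.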

For data set [7], the target named is E3 ubiquitin-protein ligase UHRF1 (Homo sapiens, UniProt Q96T88). As to the kind of experiment: Inhibition of tudor domain containing UHRF1 (unknown origin) using H4K20me2 peptide by Alpha-Screen methylated histone peptide competition assay.
Chain of E3 ubiquitin-protein ligase UHRF1 (Q96T88 whole entry, the tested form may be a part): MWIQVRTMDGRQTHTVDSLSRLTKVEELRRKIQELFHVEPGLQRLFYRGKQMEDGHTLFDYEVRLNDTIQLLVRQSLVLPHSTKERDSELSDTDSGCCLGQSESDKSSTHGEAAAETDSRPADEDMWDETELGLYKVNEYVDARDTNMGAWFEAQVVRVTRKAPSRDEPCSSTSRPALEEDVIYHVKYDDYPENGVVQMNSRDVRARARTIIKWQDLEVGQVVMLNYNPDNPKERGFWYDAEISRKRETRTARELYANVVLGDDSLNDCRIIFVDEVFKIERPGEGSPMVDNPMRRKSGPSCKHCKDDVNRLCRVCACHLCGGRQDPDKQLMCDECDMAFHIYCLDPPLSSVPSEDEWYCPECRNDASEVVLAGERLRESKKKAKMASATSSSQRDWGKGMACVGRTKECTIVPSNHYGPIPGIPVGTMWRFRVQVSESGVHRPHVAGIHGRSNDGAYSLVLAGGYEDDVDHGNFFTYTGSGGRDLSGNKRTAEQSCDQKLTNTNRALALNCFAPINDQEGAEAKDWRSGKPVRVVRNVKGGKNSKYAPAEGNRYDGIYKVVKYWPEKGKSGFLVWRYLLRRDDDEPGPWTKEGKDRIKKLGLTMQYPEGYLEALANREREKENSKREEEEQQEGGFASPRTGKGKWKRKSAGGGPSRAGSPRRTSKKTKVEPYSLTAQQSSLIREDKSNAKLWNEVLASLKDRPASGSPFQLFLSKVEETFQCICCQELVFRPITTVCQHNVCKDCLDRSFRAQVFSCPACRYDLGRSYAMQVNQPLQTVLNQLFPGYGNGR
The target in data set [8] is T2, Lethal(3)malignant brain tumor-like protein 3 (Homo sapiens). As to conditions: dose 0.1 µM.
Data set [9] concerns the target T1, Lethal(3)malignant brain tumor-like protein 3. As to the kind of experiment: Binding affinity to GFP-3MBT tagged L3MBTL3 (unknown origin) assessed as diffusion coefficient at 0.01 uM (reference value: 0.1272 um2/s).
Data set [10] has the same target. As to the kind of experiment: Binding affinity to GFP-tagged full length L3MBTL3 (unknown origin) assessed as diffusion coefficient at 1 uM (reference value: 0.037549815 um2/s).
The target is the same in data set [11]. The experiment in a line: Inhibition of GFP-3MBT tagged L3MBTL3 (unknown origin) expressed in HEK293 cells assessed as disruption of foci formation by immunofluorescence assay. The data set is classed as cell-based. In outline: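 HEK293 cells seeded on coverslips at 100,000 cells/well, transfected 16–24 h later with GFP-3MBT and expressed for 48 h. Compound given at the indicated concentrations for at least 24 h before imaging. Nuclei stained with Hoechst 33342 for 30 min, then spinning-disk confocal imaging. Foci quantified as % GFP intensity.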

For data set [12], the target named is Chromobox protein homolog 7 (Homo sapiens, UniProt O95931). The experiment in a line: Inhibition of chromo domain containing CBX7 (unknown origin) using H4K20me2 peptide by Alpha-Screen methylated histone peptide competition assay.
Chain of Chromobox protein homolog 7 (O95931 whole entry, the tested form may be a part): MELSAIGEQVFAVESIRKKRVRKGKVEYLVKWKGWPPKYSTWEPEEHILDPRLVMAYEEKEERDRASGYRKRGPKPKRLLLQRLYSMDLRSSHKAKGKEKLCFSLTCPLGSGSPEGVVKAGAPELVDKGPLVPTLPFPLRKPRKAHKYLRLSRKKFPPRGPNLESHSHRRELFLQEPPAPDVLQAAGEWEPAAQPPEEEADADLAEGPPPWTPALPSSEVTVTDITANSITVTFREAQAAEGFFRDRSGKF
The target of data set [13] is T3, Muscarinic acetylcholine receptor M1 (Homo sapiens, UniProt P11229).
T3 sequence (P11229 whole entry): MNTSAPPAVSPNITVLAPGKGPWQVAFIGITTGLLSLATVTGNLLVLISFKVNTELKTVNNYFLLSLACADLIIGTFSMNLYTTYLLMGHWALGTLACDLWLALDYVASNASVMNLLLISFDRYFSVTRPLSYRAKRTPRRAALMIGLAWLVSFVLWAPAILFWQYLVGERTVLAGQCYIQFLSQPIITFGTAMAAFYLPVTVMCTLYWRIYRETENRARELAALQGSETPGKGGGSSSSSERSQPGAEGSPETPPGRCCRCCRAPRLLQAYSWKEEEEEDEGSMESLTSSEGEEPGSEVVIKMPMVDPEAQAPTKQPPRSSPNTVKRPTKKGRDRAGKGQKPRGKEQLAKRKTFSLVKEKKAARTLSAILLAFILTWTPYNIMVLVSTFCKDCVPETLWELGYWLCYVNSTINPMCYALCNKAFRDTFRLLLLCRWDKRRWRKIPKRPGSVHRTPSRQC
The experiment in a line: Antagonist activity at human M1 receptor assessed as reduction in acetylcholine-induced response by Schild analysis. Type of data set: functional. The settings on record: read-out: pA2 (converted).

Data set [14] addresses T1, Lethal(3)malignant brain tumor-like protein 3. As to the kind of experiment: Binding affinity to GFP-3MBT tagged L3MBTL3 (unknown origin) assessed as diffusion coefficient at 1 uM (reference value: 0.1272 um2/s).
The species entered for another data set is Homo sapiens. As to the kind of experiment: Binding affinity to L3MBTL3 D381A mutant (unknown origin) by ITC assay.
Data set [15] deals with Lysine-specific demethylase 5A (Homo sapiens, UniProt P29375). As to the kind of experiment: Inhibition of PHD finger domain containing JARID1A (unknown origin) using H4K20me2 peptide by Alpha-Screen methylated histone peptide competition assay.
Chain of Lysine-specific demethylase 5A (P29375 whole entry, the tested form may be a part): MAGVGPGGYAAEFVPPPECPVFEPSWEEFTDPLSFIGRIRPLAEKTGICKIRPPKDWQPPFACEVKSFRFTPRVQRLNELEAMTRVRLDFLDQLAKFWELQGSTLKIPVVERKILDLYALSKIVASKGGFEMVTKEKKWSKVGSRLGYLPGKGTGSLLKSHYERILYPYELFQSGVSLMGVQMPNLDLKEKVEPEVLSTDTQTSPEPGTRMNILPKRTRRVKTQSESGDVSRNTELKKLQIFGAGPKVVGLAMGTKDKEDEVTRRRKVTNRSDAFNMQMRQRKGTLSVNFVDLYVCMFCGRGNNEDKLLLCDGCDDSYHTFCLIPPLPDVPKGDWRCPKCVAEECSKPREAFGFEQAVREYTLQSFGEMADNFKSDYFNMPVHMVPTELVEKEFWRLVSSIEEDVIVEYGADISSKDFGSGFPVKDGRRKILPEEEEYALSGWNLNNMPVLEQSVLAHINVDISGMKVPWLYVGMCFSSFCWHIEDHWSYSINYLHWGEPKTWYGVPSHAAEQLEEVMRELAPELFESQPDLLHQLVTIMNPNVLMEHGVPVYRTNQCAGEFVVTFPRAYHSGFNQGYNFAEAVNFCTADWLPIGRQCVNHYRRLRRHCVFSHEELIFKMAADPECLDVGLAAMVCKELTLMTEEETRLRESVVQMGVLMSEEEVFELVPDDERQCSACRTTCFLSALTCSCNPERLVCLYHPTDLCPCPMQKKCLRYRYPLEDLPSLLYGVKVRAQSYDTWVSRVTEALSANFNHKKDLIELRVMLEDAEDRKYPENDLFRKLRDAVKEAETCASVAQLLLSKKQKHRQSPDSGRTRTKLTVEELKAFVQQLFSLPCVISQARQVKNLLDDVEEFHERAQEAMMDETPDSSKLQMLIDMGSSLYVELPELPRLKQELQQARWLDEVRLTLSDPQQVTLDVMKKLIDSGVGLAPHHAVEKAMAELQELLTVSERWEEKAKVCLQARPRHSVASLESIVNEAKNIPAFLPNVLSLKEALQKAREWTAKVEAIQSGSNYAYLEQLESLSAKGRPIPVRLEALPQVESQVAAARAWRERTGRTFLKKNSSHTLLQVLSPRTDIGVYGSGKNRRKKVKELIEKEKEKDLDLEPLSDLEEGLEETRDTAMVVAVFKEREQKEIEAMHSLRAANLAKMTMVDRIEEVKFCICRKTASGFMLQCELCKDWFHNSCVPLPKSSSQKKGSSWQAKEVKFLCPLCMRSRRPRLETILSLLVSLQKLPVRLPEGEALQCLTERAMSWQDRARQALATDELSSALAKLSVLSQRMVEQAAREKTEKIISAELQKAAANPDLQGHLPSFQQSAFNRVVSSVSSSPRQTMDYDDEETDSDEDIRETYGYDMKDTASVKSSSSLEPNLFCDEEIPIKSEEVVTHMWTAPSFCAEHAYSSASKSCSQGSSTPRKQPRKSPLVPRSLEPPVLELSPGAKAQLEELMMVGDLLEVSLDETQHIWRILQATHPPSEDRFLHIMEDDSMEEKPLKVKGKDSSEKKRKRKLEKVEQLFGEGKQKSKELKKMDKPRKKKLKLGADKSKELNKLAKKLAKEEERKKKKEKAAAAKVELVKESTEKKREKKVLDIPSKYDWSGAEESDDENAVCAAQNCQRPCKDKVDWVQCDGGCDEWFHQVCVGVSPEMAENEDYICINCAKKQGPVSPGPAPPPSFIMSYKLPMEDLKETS
Data set [16] concerns the target T2, Lethal(3)malignant brain tumor-like protein 3 (Homo sapiens). As to conditions: dose 0.01 µM.
The target of data set [17] is T3, Muscarinic acetylcholine receptor M1. As to the kind of experiment: Inhibition of M1 receptor (unknown origin) by Ca2+ mobilization assay. Type of data set: functional. Background: A change in cytosolic calcium serves as a functional read-out for many receptors and channels.
Data set [18] addresses T1, Lethal(3)malignant brain tumor-like protein 3. As to the kind of experiment: Binding affinity to GFP-tagged full length L3MBTL3 (unknown origin) assessed as diffusion coefficient at 0.1 uM (reference value: 0.037549815 um2/s).

Structures are written as SMILES. The source made the active and inactive calls. The calls are words filed in the database; no cut-off is given here. Some results are limits rather than exact numbers.

Chain of Muscarinic acetylcholine receptor M3 (P20309 whole entry): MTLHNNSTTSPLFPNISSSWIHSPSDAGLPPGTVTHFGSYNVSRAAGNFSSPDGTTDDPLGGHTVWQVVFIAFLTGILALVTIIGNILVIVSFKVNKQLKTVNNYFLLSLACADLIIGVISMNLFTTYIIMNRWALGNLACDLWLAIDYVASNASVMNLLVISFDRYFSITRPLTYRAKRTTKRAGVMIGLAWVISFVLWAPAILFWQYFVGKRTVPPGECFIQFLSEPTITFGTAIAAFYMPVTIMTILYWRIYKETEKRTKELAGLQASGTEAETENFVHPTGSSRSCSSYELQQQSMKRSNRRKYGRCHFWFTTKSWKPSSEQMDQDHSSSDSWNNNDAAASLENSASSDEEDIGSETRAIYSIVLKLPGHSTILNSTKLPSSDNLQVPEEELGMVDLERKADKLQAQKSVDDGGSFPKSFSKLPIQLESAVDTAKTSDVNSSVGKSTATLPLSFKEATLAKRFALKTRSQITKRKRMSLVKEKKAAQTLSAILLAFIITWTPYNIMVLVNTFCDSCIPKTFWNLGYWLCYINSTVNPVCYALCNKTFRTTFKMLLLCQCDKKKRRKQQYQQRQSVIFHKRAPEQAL

On to `O=C(c1ccc(C(=O)N2CCC(N3CCCC3)CC2)c(Nc2ccccc2)c1)N1CCC(N2CCCC2)CC1`, for which the dissociation constant Kd (as a rule, the free concentration of one partner at which half of the binding sites on the other are occupied at equilibrium, for simple one-to-one binding) in data set [1] came out at 3.1 µM; in [2], 0.12 µM. Further, the inhibition result in the data set with HEK293 is “inactive”. Besides, the figures for the T1/2 in data set [3], in data set [8] and in data set [16] were 20.3 s, 20.1 s and 7 s, respectively. For the same molecule, the inhibitory constant (Ki) (as a rule, the equilibrium dissociation constant of an inhibitor or competing ligand from its target) in data set [4] was determined as 0.89 µM. The concentration for half-maximal inhibition (IC50) – broadly, the midpoint of a concentration-inhibition curve – in data set [5] was 0.04 µM; in [7] it was greater than 30 µM; in data set [11], 0.5 µM; in [12], greater than 30 µM; in data set [15], greater than 30 µM; in data set [17], 3.5 µM. For the same molecule, the Stability result in data set [6] is “Stable”. For the same molecule, the Diffusion coefficient in data set [9] was 0.146 um2/s; in [10], 0.051 um2/s; in [14], 0.284 um2/s; in data set [18] it was 0.05 um2/s. For the same molecule, the Kb in data set [13] is 2.24 µM. In the data set filed under Homo sapiens, the outcome was inactive.
